# Activity calls are given as the source filed them. No cut-off for these calls is given here.
# What was measured:
# Assay type in all cases: functional
# Blastomyces dermatitidis [1] = test: Antifungal activity against Blastomyces dermatitidis Gilchrist & Stokes isolate 1107 at 10 ug/ml after 2 weeks (reference value: 35 mm); details: Gilchrist & Stokes isolate 1107, 336 h, read-out: DIZ
# How it was run: (§1)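 Mycelial phase grown on Sabouraud dextrose agar at 25°C. Agar pH was set to 6 before the test solution was added and was 5.0-5.5 after. Test solutions contained HOAc and Me2SO, and solvent and blank controls were included. Each quadrant was center-inoculated with a 2 × 2 mm piece of a 2-week-old mycelial culture. Colony diameter was measured weekly for 3 weeks and reported as total increments (mm). Duplicates were run.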
# Blastomyces dermatitidis [2] = test: Antifungal activity against Blastomyces dermatitidis Gilchrist & Stokes isolate 1107 at 80 ug/ml after 3 weeks (reference value: 40 mm); details: Gilchrist & Stokes isolate 1107, 504 h, read-out: DIZ; how it was run: as §1
# Blastomyces dermatitidis [3] = test: Antifungal activity against Blastomyces dermatitidis Gilchrist & Stokes isolate 1107 at 60 ug/ml after 3 weeks (reference value: 40 mm); details: Gilchrist & Stokes isolate 1107, 504 h, read-out: DIZ; how it was run: as §1
# Blastomyces dermatitidis [4] = test: Antifungal activity against Blastomyces dermatitidis Gilchrist & Stokes isolate 1107 at 40 ug/ml after 3 weeks (reference value: 40 mm); details: Gilchrist & Stokes isolate 1107, 504 h, read-out: DIZ; how it was run: as §1
# Histoplasma capsulatum [5] = test: Antifungal activity against Histoplasma capsulatum Darling isolate 1106 at 80 ug/ml after 1 week (reference value: 14 mm)
# Histoplasma capsulatum [6] = test: Antifungal activity against Histoplasma capsulatum Darling isolate 1106 at 40 ug/ml after 1 week (reference value: 14 mm)
# Histoplasma capsulatum [7] = test: Antifungal activity against Histoplasma capsulatum Darling isolate 1106 at 100 ug/ml after 2 weeks (reference value: 25 mm)
# Histoplasma capsulatum [8] = test: Antifungal activity against Histoplasma capsulatum Darling isolate 1106 at 80 ug/ml after 2 weeks (reference value: 25 mm)
# Histoplasma capsulatum [9] = test: Antifungal activity against Histoplasma capsulatum Darling isolate 1106 at 60 ug/ml after 2 weeks (reference value: 25 mm)
# Histoplasma capsulatum [10] = test: Antifungal activity against Histoplasma capsulatum Darling isolate 1106 at 40 ug/ml after 2 weeks (reference value: 25 mm)
# Histoplasma capsulatum [11] = test: Antifungal activity against Histoplasma capsulatum Darling isolate 1106 at 100 ug/ml after 3 weeks (reference value: 31 mm)
# Histoplasma capsulatum [12] = test: Antifungal activity against Histoplasma capsulatum Darling isolate 1106 at 60 ug/ml after 3 weeks (reference value: 31 mm)
# Histoplasma capsulatum [13] = test: Antifungal activity against Histoplasma capsulatum Darling isolate 1106 at 40 ug/ml after 3 weeks (reference value: 31 mm); details: Darling isolate 1106, 504 h, read-out: DIZ
# Histoplasma capsulatum [14] = test: Antifungal activity against Histoplasma capsulatum Darling isolate 1106 at 10 ug/ml after 3 weeks (reference value: 31 mm); details: Darling isolate 1106, 504 h, read-out: DIZ
# Blastomyces dermatitidis [15] = test: Antifungal activity against Blastomyces dermatitidis Gilchrist & Stokes isolate 1099 at 80 ug/ml after 1 week (reference value: 14 mm)
# Blastomyces dermatitidis [16] = test: Antifungal activity against Blastomyces dermatitidis Gilchrist & Stokes isolate 1099 at 60 ug/ml after 1 week (reference value: 14 mm)
# Blastomyces dermatitidis [17] = test: Antifungal activity against Blastomyces dermatitidis Gilchrist & Stokes isolate 1099 at 10 ug/ml after 1 week (reference value: 14 mm); details: Gilchrist & Stokes isolate 1099, 168 h, read-out: DIZ; how it was run: as §1
# Blastomyces dermatitidis [18] = test: Antifungal activity against Blastomyces dermatitidis Gilchrist & Stokes isolate 1099 at 60 ug/ml after 2 weeks (reference value: 27 mm); details: Gilchrist & Stokes isolate 1099, 336 h, read-out: DIZ; how it was run: as §1
# Blastomyces dermatitidis [19] = test: Antifungal activity against Blastomyces dermatitidis Gilchrist & Stokes isolate 1099 at 10 ug/ml after 2 weeks (reference value: 27 mm); details: Gilchrist & Stokes isolate 1099, 336 h, read-out: DIZ; how it was run: as §1
# Blastomyces dermatitidis [20] = test: Antifungal activity against Blastomyces dermatitidis Gilchrist & Stokes isolate 1099 at 80 ug/ml after 3 weeks (reference value: 34 mm); details: Gilchrist & Stokes isolate 1099, 504 h, read-out: DIZ; how it was run: as §1
# Blastomyces dermatitidis [21] = test: Antifungal activity against Blastomyces dermatitidis Gilchrist & Stokes isolate 1107 at 100 ug/ml after 1 week (reference value: 20 mm)
# Blastomyces dermatitidis [22] = test: Antifungal activity against Blastomyces dermatitidis Gilchrist & Stokes isolate 1107 at 80 ug/ml after 1 week (reference value: 20 mm)
# Blastomyces dermatitidis [23] = test: Antifungal activity against Blastomyces dermatitidis Gilchrist & Stokes isolate 1107 at 60 ug/ml after 1 week (reference value: 20 mm)
# Blastomyces dermatitidis [24] = test: Antifungal activity against Blastomyces dermatitidis Gilchrist & Stokes isolate 1107 at 40 ug/ml after 1 week (reference value: 20 mm)
# Blastomyces dermatitidis [25] = test: Antifungal activity against Blastomyces dermatitidis Gilchrist & Stokes isolate 1107 at 20 ug/ml after 1 week (reference value: 20 mm); details: Gilchrist & Stokes isolate 1107, 168 h, read-out: DIZ; how it was run: as §1
# Blastomyces dermatitidis [26] = test: Antifungal activity against Blastomyces dermatitidis Gilchrist & Stokes isolate 1107 at 10 ug/ml after 1 week (reference value: 20 mm); details: Gilchrist & Stokes isolate 1107, 168 h, read-out: DIZ; how it was run: as §1
# Blastomyces dermatitidis [27] = test: Antifungal activity against Blastomyces dermatitidis Gilchrist & Stokes isolate 1107 at 100 ug/ml after 2 weeks (reference value: 35 mm); how it was run: as §1
# Blastomyces dermatitidis [28] = test: Antifungal activity against Blastomyces dermatitidis Gilchrist & Stokes isolate 1107 at 80 ug/ml after 2 weeks (reference value: 35 mm); details: Gilchrist & Stokes isolate 1107, 336 h, read-out: DIZ; how it was run: as §1
# Blastomyces dermatitidis [29] = test: Antifungal activity against Blastomyces dermatitidis Gilchrist & Stokes isolate 1107 at 60 ug/ml after 2 weeks (reference value: 35 mm); details: Gilchrist & Stokes isolate 1107, 336 h, read-out: DIZ; how it was run: as §1
# Blastomyces dermatitidis [30] = test: Antifungal activity against Blastomyces dermatitidis Gilchrist & Stokes isolate 1107 at 40 ug/ml after 2 weeks (reference value: 35 mm); details: Gilchrist & Stokes isolate 1107, 336 h, read-out: DIZ; how it was run: as §1
# Histoplasma capsulatum [31] = test: Antifungal activity against Histoplasma capsulatum Darling isolate 1098 at 60 ug/ml after 1 week (reference value: 12 mm)
# Histoplasma capsulatum [32] = test: Antifungal activity against Histoplasma capsulatum Darling isolate 1098 at 20 ug/ml after 1 week (reference value: 12 mm); details: Darling isolate 1098, 168 h, read-out: DIZ
# Histoplasma capsulatum [33] = test: Antifungal activity against Histoplasma capsulatum Darling isolate 1098 at 100 ug/ml after 2 weeks (reference value: 21 mm)
# Histoplasma capsulatum [34] = test: Antifungal activity against Histoplasma capsulatum Darling isolate 1098 at 80 ug/ml after 2 weeks (reference value: 21 mm)
# Histoplasma capsulatum [35] = test: Antifungal activity against Histoplasma capsulatum Darling isolate 1098 at 40 ug/ml after 2 weeks (reference value: 21 mm); details: Darling isolate 1098, 336 h, read-out: DIZ
# Histoplasma capsulatum [36] = test: Antifungal activity against Histoplasma capsulatum Darling isolate 1098 at 20 ug/ml after 2 weeks (reference value: 21 mm); details: Darling isolate 1098, 336 h, read-out: DIZ
# Histoplasma capsulatum [37] = test: Antifungal activity against Histoplasma capsulatum Darling isolate 1098 at 100 ug/ml after 3 weeks (reference value: 28 mm)
# Histoplasma capsulatum [38] = test: Antifungal activity against Histoplasma capsulatum Darling isolate 1098 at 80 ug/ml after 3 weeks (reference value: 28 mm)
# Histoplasma capsulatum [39] = test: Antifungal activity against Histoplasma capsulatum Darling isolate 1098 at 60 ug/ml after 3 weeks (reference value: 28 mm); details: Darling isolate 1098, 504 h, read-out: DIZ
# Histoplasma capsulatum [40] = test: Antifungal activity against Histoplasma capsulatum Darling isolate 1098 at 40 ug/ml after 3 weeks (reference value: 28 mm); details: Darling isolate 1098, 504 h, read-out: DIZ
# [41] = Darling isolate 1106, 168 h, read-out: DIZ
# [42] = Darling isolate 1106, 336 h, read-out: DIZ
# [43] = Darling isolate 1106, 504 h, read-out: DIZ
# [44] = Gilchrist & Stokes isolate 1099, 168 h, read-out: DIZ
# [45] = Gilchrist & Stokes isolate 1107, 168 h, read-out: DIZ
# [46] = Darling isolate 1098, 336 h, read-out: DIZ
# [47] = Darling isolate 1098, 504 h, read-out: DIZ
Structure (SMILES),zone of inhibition at 10 µg/mL (Blastomyces dermatitidis [1]) [mm],zone of inhibition at 80 µg/mL (Blastomyces dermatitidis [2]) [mm],zone of inhibition at 60 µg/mL (Blastomyces dermatitidis [3]) [mm],zone of inhibition at 40 µg/mL (Blastomyces dermatitidis [4]) [mm],zone of inhibition at 40 µg/mL (Histoplasma capsulatum [13]) [mm],zone of inhibition at 10 µg/mL (Histoplasma capsulatum [14]) [mm],zone of inhibition at 10 µg/mL (Blastomyces dermatitidis [17]) [mm],zone of inhibition at 60 µg/mL (Blastomyces dermatitidis [18]) [mm],zone of inhibition at 10 µg/mL (Blastomyces dermatitidis [19]) [mm],zone of inhibition at 80 µg/mL (Blastomyces dermatitidis [20]) [mm],zone of inhibition at 20 µg/mL (Blastomyces dermatitidis [25]) [mm],zone of inhibition at 10 µg/mL (Blastomyces dermatitidis [26]) [mm],zone of inhibition at 80 µg/mL (Blastomyces dermatitidis [28]) [mm],zone of inhibition at 60 µg/mL (Blastomyces dermatitidis [29]) [mm],zone of inhibition at 40 µg/mL (Blastomyces dermatitidis [30]) [mm],zone of inhibition at 20 µg/mL (Histoplasma capsulatum [32]) [mm],zone of inhibition at 40 µg/mL (Histoplasma capsulatum [35]) [mm],zone of inhibition at 20 µg/mL (Histoplasma capsulatum [36]) [mm],zone of inhibition at 60 µg/mL (Histoplasma capsulatum [39]) [mm],zone of inhibition at 40 µg/mL (Histoplasma capsulatum [40]) [mm],also measured
C[C@@H]1CC[C@@H](c2ccoc2)N2C(O)[C@@](C)(Sc3ccccc3)CC[C@@H]12 (stereo not given in full),26,7,14,18,5,25,12,6,20,4,7,13,3,10,15,8,9,14,8,13,Activity (Histoplasma capsulatum [5]): Active; Activity (Histoplasma capsulatum [6]): inactive; Activity (Histoplasma capsulatum [7]): Active; Activity (Histoplasma capsulatum [8]): Active; Activity (Histoplasma capsulatum [9]): Active; Activity (Histoplasma capsulatum [10]): inactive; Activity (Histoplasma capsulatum [11]): Active; Activity (Histoplasma capsulatum [12]): Active; Activity (Blastomyces dermatitidis [15]): Active; Activity (Blastomyces dermatitidis [16]): Active; Activity (Blastomyces dermatitidis [21]): Active; Activity (Blastomyces dermatitidis [22]): Active; Activity (Blastomyces dermatitidis [23]): Active; Activity (Blastomyces dermatitidis [24]): inactive; Activity (Blastomyces dermatitidis [27]): Active; Activity (Histoplasma capsulatum [31]): Active; Activity (Histoplasma capsulatum [33]): Active; Activity (Histoplasma capsulatum [34]): Active; Activity (Histoplasma capsulatum [37]): Active; Activity (Histoplasma capsulatum [38]): Active
CS[C@@]1(C)CC[C@@H]2CCCCN2C1O (stereo not given in full),33,40,40,40,28,26,16,25,28,33,21,20,29,31,33,10,19,18,30,30,"zone of inhibition at 80 µg/mL (Histoplasma capsulatum [5]; [41]): 10 mm; zone of inhibition at 40 µg/mL (Histoplasma capsulatum [6]; [41]): 10 mm; zone of inhibition at 100 µg/mL (Histoplasma capsulatum [7]; [42]): 17 mm; zone of inhibition at 80 µg/mL (Histoplasma capsulatum [8]; [42]): 19 mm; zone of inhibition at 60 µg/mL (Histoplasma capsulatum [9]; [42]): 19 mm; zone of inhibition at 40 µg/mL (Histoplasma capsulatum [10]; [42]): 21 mm; zone of inhibition at 100 µg/mL (Histoplasma capsulatum [11]; [43]): 26 mm; zone of inhibition at 60 µg/mL (Histoplasma capsulatum [12]; [43]): 27 mm; zone of inhibition at 80 µg/mL (Blastomyces dermatitidis [15]; [44]): 13 mm; zone of inhibition at 60 µg/mL (Blastomyces dermatitidis [16]; [44]): 13 mm; zone of inhibition at 100 µg/mL (Blastomyces dermatitidis [21]; [45]): 16 mm; zone of inhibition at 80 µg/mL (Blastomyces dermatitidis [22]; [45]): 18 mm; zone of inhibition at 60 µg/mL (Blastomyces dermatitidis [23]; [45]): 20 mm; zone of inhibition at 40 µg/mL (Blastomyces dermatitidis [24]; [45]): 20 mm; zone of inhibition at 100 µg/mL (Blastomyces dermatitidis [27]; Gilchrist & Stokes isolate 1107, 336 h, read-out: DIZ): 31 mm; zone of inhibition at 60 µg/mL (Histoplasma capsulatum [31]; Darling isolate 1098, 168 h, read-out: DIZ): 9 mm; zone of inhibition at 100 µg/mL (Histoplasma capsulatum [33]; [46]): 15 mm; zone of inhibition at 80 µg/mL (Histoplasma capsulatum [34]; [46]): 18 mm; zone of inhibition at 100 µg/mL (Histoplasma capsulatum [37]; [47]): 30 mm; zone of inhibition at 80 µg/mL (Histoplasma capsulatum [38]; [47]): 30 mm"
